# According to ChEMBL document CHEMBL1153829, “Exploiting chemical libraries, structure, and genomics in the search for kinase inhibitors” (Science, 1998):
# The source made the active and inactive calls. The rule behind the calls is not given here.
# Key:
# [1] = tested on: Saccharomyces cerevisiae; assay: Increase in PHO81 mRNA level in delta snq2, delta pdr5 and delta erg6 knock out yeast YRP1 at 25 µM after 2 hrs by high-density oligonucleotide array; type: functional, organism-based; conditions: 25 M
# Method in brief: (§1)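 Drug-sensitized S. cerevisiae cultures grown to late logarithmic phase, then exposed to 25 μM inhibitor for 2 h. Polyadenylated mRNA isolated, converted to biotin-labeled cRNA and hybridized to a set of four high-density arrays carrying more than 260,000 25-nucleotide oligomers. Transcripts scored as changed when they shifted more than twofold in triplicate hybridizations for each of two independent experiments.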
# [2] = tested on: Saccharomyces cerevisiae; assay: Increase in PCL5 mRNA level in delta snq2, delta pdr5 and delta erg6 knock out yeast YRP1 at 25 µM after 2 hrs by high-density oligonucleotide array; type: functional, organism-based; method in brief: as §1
# [3] = tested on: Saccharomyces cerevisiae; assay: Increase in PHO5 mRNA level in delta snq2, delta pdr5 and delta erg6 knock out yeast YRP1 at 25 µM after 2 hrs by high-density oligonucleotide array; type: functional, organism-based; method in brief: as §1
# [4] = tested on: Saccharomyces cerevisiae; assay: Increase in YBR296c mRNA level in delta snq2, delta pdr5 and delta erg6 knock out yeast YRP1 at 25 µM after 2 hrs by high-density oligonucleotide array; type: functional, organism-based; conditions: 25 M; method in brief: as §1
# [5] = tested on: Saccharomyces cerevisiae; assay: Induction of PFK26 gene expression in delta snq2, delta pdr5 and delta erg6 knock out yeast YRP1 at 25 µM after 2 hrs by high-density oligonucleotide array; type: functional, organism-based; conditions: 25 M
# Method in brief: (§2)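 Drug-sensitized yeast strain grown to late logarithmic phase, then exposed to 25 μM inhibitor for 2 h. Polyadenylated mRNA was isolated and converted to biotin-labeled cRNA, which was hybridized to a set of four arrays carrying over 260,000 25-nucleotide oligomers. Transcripts changing more than twofold were scored, from triplicate hybridizations in each of two independent experiments.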
# [6] = tested on: Saccharomyces cerevisiae; assay: Induction of YPR184W gene expression in delta snq2, delta pdr5 and delta erg6 knock out yeast YRP1 at 25 µM after 2 hrs by high-density oligonucleotide array; type: functional, organism-based; method in brief: as §2
# [7] = tested on: Saccharomyces cerevisiae; assay: Upregulation of YPT53 gene expression in delta snq2, delta pdr5 and delta erg6 knock out yeast YRP1 at 25 µM after 2 hrs by high-density oligonucleotide array; type: functional, organism-based; conditions: 25 M; method in brief: as §2
# [8] = tested on: Saccharomyces cerevisiae; assay: Upregulation of PMC1 gene expression in delta snq2, delta pdr5 and delta erg6 knock out yeast YRP1 at 25 µM after 2 hrs by high-density oligonucleotide array; type: functional, organism-based; method in brief: as §2
# [9] = tested on: Saccharomyces cerevisiae; assay: Decrease in RPL26B mRNA level in delta snq2, delta pdr5 and delta erg6 knock out yeast YRP1 at 25 µM after 2 hrs by high-density oligonucleotide array; type: functional; method in brief: as §1
# [10] = tested on: Saccharomyces cerevisiae; assay: Decrease in RPS24A mRNA level in delta snq2, delta pdr5 and delta erg6 knock out yeast YRP1 at 25 µM after 2 hrs by high-density oligonucleotide array; type: functional; method in brief: as §1
# [11] = tested on: Saccharomyces cerevisiae; assay: Effect on YOL155C gene expression in delta snq2, delta pdr5 and delta erg6 knock out yeast YRP1 bearing cdc28-4 mutant allele assessed as change in mRNA level at 25 µM after 2 hrs by high-density oligonucleotide array; type: functional, organism-based
# [12] = tested on: Saccharomyces cerevisiae; assay: Effect on ACH1 gene expression in delta snq2, delta pdr5 and delta erg6 knock out yeast YRP1 bearing cdc28-4 mutant allele assessed as change in mRNA level at 25 µM after 2 hrs by high-density oligonucleotide array; type: functional, organism-based; conditions: 25 M
# [13] = tested on: Saccharomyces cerevisiae; assay: Effect on YCL009c gene expression in delta snq2, delta pdr5 and delta erg6 knock out yeast YRP1 bearing cdc28-4 mutant allele assessed as change in mRNA level at 25 µM after 2 hrs by high-density oligonucleotide array; type: functional, organism-based
# [14] = tested on: Saccharomyces cerevisiae; assay: Effect on YGL121C gene expression in delta snq2, delta pdr5 and delta erg6 knock out yeast YRP1 bearing cdc28-4 mutant allele assessed as change in mRNA level at 25 µM after 2 hrs by high-density oligonucleotide array; type: functional, organism-based; conditions: 25 M
# [15] = tested on: Saccharomyces cerevisiae; assay: Effect on YHR143W gene expression in delta snq2, delta pdr5 and delta erg6 knock out yeast YRP1 assessed as change in mRNA level at 25 µM after 2 hrs by high-density oligonucleotide array; type: functional, organism-based; conditions: 25 M; method in brief: as §1
# [16] = tested on: Saccharomyces cerevisiae; assay: Increase in PHO80 mRNA level in delta snq2, delta pdr5 and delta erg6 knock out yeast YRP1 at 25 µM after 2 hrs by high-density oligonucleotide array; type: functional, organism-based; method in brief: as §1
# [17] = tested on: Saccharomyces cerevisiae; assay: Effect on YLR311C gene expression in delta snq2, delta pdr5 and delta erg6 knock out yeast YRP1 bearing cdc28-4 mutant allele assessed as change in mRNA level at 25 µM after 2 hrs by high-density oligonucleotide array; type: functional, organism-based; conditions: 25 M
# [18] = tested on: Saccharomyces cerevisiae; assay: Effect on YER037w gene expression in delta snq2, delta pdr5 and delta erg6 knock out yeast YRP1 bearing cdc28-4 mutant allele assessed as change in mRNA level at 25 µM after 2 hrs by high-density oligonucleotide array; type: functional, organism-based
# [19] = tested on: Saccharomyces cerevisiae; assay: Effect on YOR248W gene expression in delta snq2, delta pdr5 and delta erg6 knock out yeast YRP1 bearing cdc28-4 mutant allele assessed as change in mRNA level at 25 µM after 2 hrs by high-density oligonucleotide array; type: functional, organism-based; conditions: 25 M
# [20] = tested on: Saccharomyces cerevisiae; assay: Effect on HTA2 gene expression in delta snq2, delta pdr5 and delta erg6 knock out yeast YRP1 bearing cdc28-4 mutant allele assessed as change in mRNA level at 25 µM after 2 hrs by high-density oligonucleotide array; type: functional, organism-based
# [21] = tested on: Saccharomyces cerevisiae; assay: Upregulation of GSC2 gene expression in delta snq2, delta pdr5 and delta erg6 knock out yeast YRP1 at 25 µM after 2 hrs by high-density oligonucleotide array; type: functional, organism-based; conditions: 25 M; method in brief: as §2
# [22] = tested on: Saccharomyces cerevisiae; assay: Effect on YGL179C gene expression in delta snq2, delta pdr5 and delta erg6 knock out yeast YRP1 assessed as change in mRNA level at 25 µM after 2 hrs by high-density oligonucleotide array; type: functional, organism-based; conditions: 25 M; method in brief: as §1
# [23] = tested on: Saccharomyces cerevisiae; assay: Growth inhibition of delta snq2, delta pdr5 and delta erg6 knock out yeast YRP1 assessed as induction of uniform arrest morphology; type: functional, organism-based
# [24] = tested on: Saccharomyces cerevisiae; assay: Growth inhibition of delta snq2, delta pdr5 and delta erg6 knock out yeast YRP1 assessed as synchronization by FACS analysis; type: functional, organism-based
# [25] = tested on: Saccharomyces cerevisiae; assay: Downregulation of HTB2 mRNA expression in delta snq2, delta pdr5 and delta erg6 knock out yeast YRP1 at 25 µM after 2 hrs by high-density oligonucleotide array; type: functional, organism-based; conditions: 25 M; method in brief: as §1
# [26] = tested on: Saccharomyces cerevisiae; assay: Induction of YAL061W gene expression in delta snq2, delta pdr5 and delta erg6 knock out yeast YRP1 at 25 µM after 2 hrs by high-density oligonucleotide array; type: functional, organism-based; conditions: 25 M; method in brief: as §2
# [27] = tested on: Saccharomyces cerevisiae; assay: Effect on YGR043C gene expression in delta snq2, delta pdr5 and delta erg6 knock out yeast YRP1 assessed as change in mRNA level at 25 µM after 2 hrs by high-density oligonucleotide array; type: functional, organism-based; method in brief: as §1
# [28] = tested on: Saccharomyces cerevisiae; assay: Effect on PGM2 gene expression in delta snq2, delta pdr5 and delta erg6 knock out yeast YRP1 assessed as change in mRNA level at 25 µM after 2 hrs by high-density oligonucleotide array; type: functional, organism-based; conditions: 25 M; method in brief: as §1
# [29] = tested on: Saccharomyces cerevisiae; assay: Upregulation of SSE2 gene expression in delta snq2, delta pdr5 and delta erg6 knock out yeast YRP1 at 25 µM after 2 hrs by high-density oligonucleotide array; type: functional, organism-based; conditions: 25 M; method in brief: as §2
# [30] = tested on: Saccharomyces cerevisiae; assay: Upregulation of HSP104 gene expression in delta snq2, delta pdr5 and delta erg6 knock out yeast YRP1 at 25 µM after 2 hrs by high-density oligonucleotide array; type: functional, organism-based; conditions: 25 M; method in brief: as §2
# [31] = tested on: Saccharomyces cerevisiae; assay: Upregulation of HSP82 gene expression in delta snq2, delta pdr5 and delta erg6 knock out yeast YRP1 at 25 µM after 2 hrs by high-density oligonucleotide array; type: functional, organism-based; method in brief: as §2
# [32] = tested on: Saccharomyces cerevisiae; assay: Upregulation of PDR10 gene expression in delta snq2, delta pdr5 and delta erg6 knock out yeast YRP1 at 25 µM after 2 hrs by high-density oligonucleotide array; type: functional, organism-based; conditions: 25 M; method in brief: as §2
Structure (SMILES),Activity [1],Activity [2],Activity [3],Activity [4],Activity [5],Activity [6],Activity [7],Activity [8],fold change (FC) [9],fold change (FC) [10],Activity [11],Activity [12],Activity [13],Activity [14],Activity [15],Activity [16],Activity [17],Activity [18],Activity [19],Activity [20],other results
CC(C)n1cnc2/c(=N/c3cccc(Cl)c3)nc(NCCO)[nH]c21,Active,Active,Active,Active,Active,Active,Active,Active,3,3,Active,Active,Active,Active,Active,Active,Active,Active,Active,Active,Activity [21]: Active; Activity [22]: Active; Activity [23]: inactive; Activity [24]: inactive; Activity [25]: Active; Activity [26]: Active; Activity [27]: Active; Activity [28]: Active; Activity [29]: Active; Activity [30]: Active; Activity [31]: Active; Activity [32]: Active
CN1CC[C@H](c2c(O)cc(O)c3c(=O)cc(-c4ccccc4Cl)oc23)[C@H](O)C1 [ALVOCIDIB],Active,Active,Active,Active,Active,Active,Active,Active,3,3,Active,Active,Active,Active,Active,Active,Active,Active,Active,Active,Activity [21]: Active; Activity [22]: Active; Activity [23]: inactive; Activity [24]: inactive; Activity [25]: Active; Activity [26]: Active; Activity [27]: Active; Activity [28]: Active; Activity [29]: Active; Activity [30]: Active; Activity [31]: Active; Activity [32]: Active
